Source: ChEMBL document CHEMBL5096187, “Efficient Synthesis and Bioevaluation of Novel Dual Tubulin/Histone Deacetylase 3 Inhibitors as Potential Anticancer Agents” (J Med Chem, 2021)
The source made the active and inactive calls. The rule behind the calls is not given here.

Assays:
B16-F10 [1] = assay: Induction of apoptosis in mouse B16-F10 cells assessed as viable cells at 50 nM incubated for 48 hrs by Annexin V-FITC/PI analysis (reference value: 98.3 %); type: functional; settings: read-out: Activity
B16-F10 [2] = assay: Induction of apoptosis in mouse B16-F10 cells assessed as necrotic cells at 25 nM incubated for 48 hrs by Annexin V-FITC/PI analysis (reference value: 0.012 %); type: functional
[3] = Antiproliferative activity against human YCC-11 cells assessed as inhibition of cell viability; type: functional, cell-based
[4] = Cardiotoxicity in C57BL/6 mouse ssessed as effect on heart rate by ECG analysis; type: toxicity
How it was run: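 Mice aged 6–8 weeks dosed by intragastric gavage once daily for 14 days; ECG and heart rate recorded on a PowerLab system.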

[5] = Antiproliferative activity against human YCC3/7 cells assessed as inhibition of cell viability; type: functional, cell-based
B16-F10 [6] = assay: Induction of cell cycle arrest in mouse B16-F10 cells assessed as accumulation of cells in G2/M phase at 100 nM measured after 48 hrs by PI/RNaseA staining based flow cytometry analysis (Rvb= 5.76%); type: functional
B16-F10 [7] = assay: Induction of cell cycle arrest in mouse B16-F10 cells assessed as accumulation of cells in G2/M phase at 25 nM measured after 48 hrs by PI/RNaseA staining based flow cytometry analysis (Rvb= 5.76%); type: functional
B16-F10 [8] = assay: Inhibition of cell migration in mouse B16-F10 cells assessed as reduction in wound area ratio measured at 25 nM incubated for 24 hrs by wound healing assay; type: functional; parameters: scale not given: the % may be the effect or the level left
How it was run: (§1)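 Confluent B16-F10 monolayers, seeded overnight, were scratched with a pipette tip and washed to remove debris. Cells were then treated, and phase-contrast images were taken at 0 and 24 h. Migration distance or wound area measured manually against DMSO control; n = 3.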

B16-F10 [9] = assay: Induction of apoptosis in mouse B16-F10 cells assessed as late apoptotic cells at 50 nM incubated for 48 hrs by Annexin V-FITC/PI analysis (reference value: 1.68 %); type: functional
[10] = Hepatotoxicity in C57BL/6 mouse assessed as effect on ALB level in serum; type: toxicity
B16-F10 [11] = assay: Induction of apoptosis in mouse B16-F10 cells assessed as late apoptotic cells at 25 nM incubated for 48 hrs by Annexin V-FITC/PI analysis (reference value: 0.00 %); type: functional
HCT-116 = assay: Antiproliferative activity against human HCT-116 cells assessed as inhibition of cell viability measured for 48 hrs by microplate reader based MTT assay; type: functional; settings: HCT-116, 48 h
How it was run: (§2)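 Cells grown in RPMI-1640 with 10% FBS and seeded at 5000 cells/well. After overnight attachment, compound was added in medium with 0.1% DMSO for 48 h at 37 °C. Read-out was MTT for HCT-116, B16-F10 and A549, and CCK-8 for Jurkat (0.5 mg/mL, 4 h), with absorbance at 570 nm. IC50 from nonlinear regression; at least three independent experiments.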

Tubulin = Tubulin (Sus scrofa, UniProt P02554+P02550); assay: Inhibition of pig brain tubulin polymerization by spectrometric method
How it was run: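 Phosphocellulose-purified pig brain tubulin mixed with graded compound concentrations in PEM buffer (100 mM PIPES, 1 mM MgCl2, 1 mM EGTA) plus 1 mM GTP and 5% glycerol. Absorbance at 340 nm and 37 °C; plateau absorbance used to calculate IC50.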

Tubulin (Sus scrofa) = Tubulin (Sus scrofa) (UniProt P02554+P02550); assay: Inhibition of pig brain tubulin polymerization in mouse B16-F10 cells assessed as disruption of microtubule network at 100 nM measured for 6 hrs by immunofluorescence assay; type: cell-based
How it was run: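 B16-F10 cells on glass coverslips exposed 6 h to test agent or 0.1% DMSO vehicle, fixed in 4% paraformaldehyde, permeabilized with 0.2% Triton X-100 in PBS, blocked 30 min with goat serum, then anti-β-tubulin monoclonal 1 h at 37 °C, fluorescent secondary and DAPI nuclear stain. Microtubule network judged by fluorescence or confocal microscopy.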

Histone deacetylase 8 = biological target: T1, Histone deacetylase 8 (Homo sapiens, UniProt Q9BY41); assay: Inhibition of full length C-terminal his-tagged human recombinant HDAC8 ([…]) expressed in baculovirus in Sf9 insect cells using Ac-Leu-Gly-Lys (Tfa)-AMC as substrate pretreated for 5 mins followed by substrate addition and measured after 30 mins
T1 sequence (Q9BY41 whole entry): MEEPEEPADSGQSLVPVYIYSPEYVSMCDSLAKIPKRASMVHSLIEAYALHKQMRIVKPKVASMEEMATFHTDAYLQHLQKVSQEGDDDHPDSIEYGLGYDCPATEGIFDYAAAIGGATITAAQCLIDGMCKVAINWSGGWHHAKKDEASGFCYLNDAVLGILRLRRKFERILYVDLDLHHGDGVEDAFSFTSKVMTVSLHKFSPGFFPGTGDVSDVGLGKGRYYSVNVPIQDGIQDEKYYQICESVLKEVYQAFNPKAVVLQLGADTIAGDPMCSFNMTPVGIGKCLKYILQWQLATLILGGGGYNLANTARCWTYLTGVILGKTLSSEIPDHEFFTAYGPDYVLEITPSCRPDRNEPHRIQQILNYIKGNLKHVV

B16-F10 [12] = assay: Antimigratory activity against mouse […] cells assessed as reduction in wound closure measured up to 24 hrs by scratch wound healing assay; type: functional, cell-based; settings: dose 25-100 nM, DDE = dose-dependent effect
How it was run: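 B16-F10 cells seeded overnight; confluent monolayers scratched with a pipette tip and rinsed twice with medium to clear debris. Cells treated with compound for 24 h against a DMSO control. Phase-contrast images taken at 0 and 24 h. Migration distance into the wound, or scratch length, measured by hand. n = 3.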

B16-F10 [13] = assay: Inhibition of colony formation in mouse B16-F10 cells assessed as reduction in number of colonies at 100 nM incubated for 24 hrs; type: functional, cell-based
How it was run: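 1000 B16-F10 cells seeded and cultured 24 h at 37 °C, then exposed to compound for 24 h. Medium was then replaced and cells grown 10–14 days. Colonies fixed with 4% paraformaldehyde for 30 min, stained with 0.1% crystal violet for 15 min, and counted; n = 3 versus DMSO.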

[14] = Nephrotoxicity in C57BL/6 mouse assessed as effect on globulin GLO level in serum; type: toxicity; settings: in vivo
B16-F10 [15] = assay: Induction of cell cycle arrest in mouse B16-F10 cells assessed as accumulation of cells in G2/M phase at 50 nM measured after 48 hrs by PI/RNaseA staining based flow cytometry analysis (Rvb= 5.76%); type: functional
B16-F10 [16] = assay: Induction of apoptosis in mouse B16-F10 cells assessed as necrotic cells at 100 nM incubated for 48 hrs by Annexin V-FITC/PI analysis (reference value: 0.012 %); type: functional
B16-F10 [17] = assay: Induction of apoptosis in mouse B16-F10 cells assessed as viable cells at 25 nM incubated for 48 hrs by Annexin V-FITC/PI analysis (reference value: 98.3 %); type: functional; settings: read-out: Activity
B16-F10 [18] = assay: Inhibition of cell migration in mouse B16-F10 cells assessed as reduction in wound area ratio measured at 50 nM incubated for 24 hrs by wound healing assay; type: functional; parameters: scale not given: the % may be the effect or the level left; how it was run: as §1
B16-F10 [19] = assay: Antiproliferative activity against mouse B16-F10 cells assessed as inhibition of cell viability measured for 48 hrs by microplate reader based MTT assay; type: functional; settings: B16-F10, 48 h; how it was run: as §2

Chain of Tubulin (Sus scrofa) (P02550 whole entry, looked up): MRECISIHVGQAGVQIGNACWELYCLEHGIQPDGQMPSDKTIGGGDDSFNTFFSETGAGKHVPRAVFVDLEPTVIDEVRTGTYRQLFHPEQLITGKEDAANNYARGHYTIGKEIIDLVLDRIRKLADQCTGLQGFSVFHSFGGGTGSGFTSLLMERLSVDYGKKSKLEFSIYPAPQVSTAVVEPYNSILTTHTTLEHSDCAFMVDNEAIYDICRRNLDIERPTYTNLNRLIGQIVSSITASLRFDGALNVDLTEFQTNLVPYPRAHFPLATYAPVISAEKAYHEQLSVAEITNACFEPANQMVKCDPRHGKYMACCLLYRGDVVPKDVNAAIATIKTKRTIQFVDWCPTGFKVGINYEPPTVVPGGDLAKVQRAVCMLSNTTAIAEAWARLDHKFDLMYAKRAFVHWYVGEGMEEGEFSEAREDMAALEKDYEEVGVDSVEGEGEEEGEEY
Chain of Tubulin (Sus scrofa) (P02554 whole entry, looked up): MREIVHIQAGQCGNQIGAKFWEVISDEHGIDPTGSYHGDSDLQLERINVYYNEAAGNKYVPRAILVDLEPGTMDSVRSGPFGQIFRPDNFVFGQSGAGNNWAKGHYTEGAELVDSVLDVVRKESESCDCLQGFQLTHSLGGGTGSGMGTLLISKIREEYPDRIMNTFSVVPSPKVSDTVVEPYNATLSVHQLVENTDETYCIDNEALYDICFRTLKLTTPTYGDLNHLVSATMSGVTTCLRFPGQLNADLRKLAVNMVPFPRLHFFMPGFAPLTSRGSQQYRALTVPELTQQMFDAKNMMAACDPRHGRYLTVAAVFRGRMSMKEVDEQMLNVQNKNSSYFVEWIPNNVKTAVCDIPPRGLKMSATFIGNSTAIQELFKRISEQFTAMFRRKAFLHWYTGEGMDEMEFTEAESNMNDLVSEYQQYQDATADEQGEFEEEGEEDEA

IC50 (HCT-116): 50 nM
IC50 (Tubulin): 12200 nM
inhibition (Tubulin (Sus scrofa)): Active
IC50 (Histone deacetylase 8): 11600 nM
IC50 (B16-F10 [19]): 70 nM
SMILES: COc1cc(C(=O)c2csc(-c3ccc(NC(=O)CCCC(=O)Nc4ccccc4N)cc3)n2)cc(OC)c1OC
viability at 0.05 µM (B16-F10 [1]): 58.9%
Activity (B16-F10 [2]): 0%
IC50 [3]: 300 nM
Activity [4]: Non-Toxic
IC50 [5]: 560 nM
Activity (B16-F10 [6]): 83.26%
Activity (B16-F10 [7]): 15.98%
Activity (B16-F10 [8]): 27.32%
Activity (B16-F10 [9]): 32.3%
Activity [10]: Non-Toxic
Activity (B16-F10 [11]): 0%
Activity (B16-F10 [12]): Dde
Activity (B16-F10 [13]): Active
Activity [14]: Non-Toxic
Activity (B16-F10 [15]): 66.32%
Activity (B16-F10 [16]): 1.29%
viability at 0.025 µM (B16-F10 [17]): 89.1%
Activity (B16-F10 [18]): 17.63%
